Square brackets hold non-standard residues; d marks the D form. Ends that are not written are not given here. Peptide text beside a SMILES is read from it. pGlu = O=C1CC[C@@H](C(=O)O)N1
Legend:
[1] = biological target: T1, Drosophila melanogaster AnCE (Drosophila melanogaster, UniProt Q10714); assay: Inhibition of Ang I to Ang II conversion by AnCE; assay type: biochemical; details: pH 7.5, read-out: % inhibition of the conversion of Ang I to Ang II
T1 sequence (Q10714 18-615): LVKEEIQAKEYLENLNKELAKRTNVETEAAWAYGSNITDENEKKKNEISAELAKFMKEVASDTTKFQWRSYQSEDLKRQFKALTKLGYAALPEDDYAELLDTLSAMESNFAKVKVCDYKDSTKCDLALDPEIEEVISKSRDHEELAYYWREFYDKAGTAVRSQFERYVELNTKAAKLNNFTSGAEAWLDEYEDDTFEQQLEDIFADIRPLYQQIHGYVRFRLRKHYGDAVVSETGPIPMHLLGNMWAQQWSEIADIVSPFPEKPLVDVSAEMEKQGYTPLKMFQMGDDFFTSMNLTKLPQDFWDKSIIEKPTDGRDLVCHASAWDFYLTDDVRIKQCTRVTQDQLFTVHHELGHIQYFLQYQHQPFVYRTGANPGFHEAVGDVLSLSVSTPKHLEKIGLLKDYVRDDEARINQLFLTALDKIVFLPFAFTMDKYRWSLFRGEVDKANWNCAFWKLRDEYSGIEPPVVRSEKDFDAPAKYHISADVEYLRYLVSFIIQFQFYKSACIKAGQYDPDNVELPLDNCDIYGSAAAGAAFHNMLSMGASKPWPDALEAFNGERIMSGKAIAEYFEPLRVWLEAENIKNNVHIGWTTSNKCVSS
Outline: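 Recombinant D. melanogaster AnCE expressed in P. pastoris and purified by hydrophobic interaction and size-exclusion chromatography; diluted to 250 ng·μL−1 in reaction buffer containing 0.1 mg·mL−1 BSA. Reaction buffer is 0.1 m Hepes pH 7.5, 10 μm ZnSO4, 0.15 m NaCl, with Ang I (100 μm final) as substrate. Ang I consumption was quantified by HPLC-UV at 214 nm without and with 100 μm (initial) Ang II.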

[2] = biological target: T1, Drosophila melanogaster AnCE; assay: Inhibition of AnCE with Abz-YRK; assay type: biochemical
[3] = biological target: T1, Drosophila melanogaster AnCE; details: ref [17]; cited from earlier work
ACE N- and C-domains = details: mice; ref [7],[8]; cited from earlier work
ACE N-domain = details: ref [9],[10]; cited from earlier work

## CC[C@H](C)[C@H](NC(=O)[C@H](Cc1ccc(O)cc1)NC(=O)[C@@H](NC(=O)[C@H](CCCNC(=N)N)NC(=O)[C@@H](N)CC(=O)O)C(C)C)C(=O)N[C@@H](Cc1c[nH]cn1)C(=O)N1CCC[C@H]1C(=O)N[C@@H](Cc1ccccc1)C(=O)O [Ang II, angiotensin II]
[1]
  inhibition at 100 µM: 73%

## CC[C@H](C)[C@H](NC(=O)[C@H](CCCCN)NC(=O)[C@@H]1CCCN1C(=O)[C@H](CCCNC(=N)N)NC(=O)[C@@H]1CCCN1C(=O)[C@@H]1CCCN1C(=O)[C@H](CC(C)C)NC(=O)CNC(=O)[C@@H]1CCC(=O)N1)C(=O)N1CCC[C@H]1C(=O)N1CCC[C@H]1C(=O)O [BPPb, bradykinin-potentiating peptide-b] ([pGlu]GLPPRPKIPP-OH)
[2]
  Ki: 107 µM

## DRVYIHPFHL [Ang I, angiotensin I]
[3]
  cleavage by AnCE: converts Ang I to Ang II
ACE N- and C-domains
  in vivo conversion to Ang II by ACE domain: the C-domain is primarily responsible

## N-acetyl Ser–Asp–Lys–Pro
ACE N-domain
  degradation by ACE domain: the N-domain is solely responsible

## RPPGFSPFR [BK, bradykinin]
[3]
  cleavage by AnCE: inactivates BK
ACE N- and C-domains
  cleavage efficiency by ACE domains: cleaved with similar efficiency by both domains

Source: publication PMC3564407 (The Febs Journal, 2012)
